# Measurements taken from PMC2887059 (Journal of Medicinal Chemistry, 2010).
# Assays:
# [1] = system: NF-κB activation (HEK293-NF-κB-Luc cells, PMA/ionomycin); type: cell-based, human; settings: HEK293 NF-κB-luciferase reporter; for fold drop in activity relative to 1a: versus 1a
# [2] = Plasma protein binding, mouse plasma; type: in vitro ADME
# [3] = system: IL-2 production by Jurkat T-cells; assay: IL-2 production by Jurkat T-cells; type: cell-based; settings: Homo sapiens, read-out: IC50, production of IL-2
# Procedure, shortened: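 Jurkat T cells were stimulated either with CD3/CD28 or with PMA/ionomycin in the presence of test compound. IL-2 production was measured and an IC50 derived.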
# [4] = system: IL-8 production in HEK293 cells; assay: IL-8 production induced by PKC activators in HEK293 cells; type: cell-based; settings: Homo sapiens, HEK293, read-out: IC50, IL-8 production
# Raf = assay: KINOMEscan; type: binding; settings: 10 μM
# murine B-lymphocytes = assay: Anti-IgM-stimulated proliferation of murine B-lymphocytes; type: cell-based; settings: Mus musculus, read-out: IC50, proliferation of B-lymphocytes
# [5] = Plasma stability, mouse plasma; type: in vitro ADME; settings: mouse plasma/PBS; compound at 40 μM, 3 h
# JAK2 = JAK2 (Homo sapiens, UniProt O60674); assay: KINOMEscan; type: binding; settings: 10 μM
# [6] = system: NF-κB reporter gene activation (other pathways); assay: NF-κB reporter gene activation by agonists of other NF-κB activation pathways; type: cell-based
# PKC-θ = settings: concentrations up to 8 μM; cited from earlier work
# [7] = system: 92 targets (cloned human or rodent receptors, ion channels, and transporters); assay: NIMH-PDSP receptor, ion channel and transporter panel; type: binding; settings: of 92 targets screened, 10 μM
# [8] = Metabolic stability in mouse hepatic microsomes; type: in vitro ADME; settings: 1 h
# [9] = Metabolic stability in human hepatic microsomes; type: in vitro ADME; settings: 1 h
# [10] = In vivo dose-exposure profiling, single ip dose in male mice; settings: 50 mg/kg ip, t = 3 h
# [11] = Plasma stability, human plasma; type: in vitro ADME; settings: human plasma/PBS; compound at 40 μM, 3 h
# TLK1 = target: T1, TLK1 (Homo sapiens, UniProt Q9UKI8); assay: KINOMEscan; type: binding; settings: 10 μM
# T1 sequence (Q9UKI8 1-766): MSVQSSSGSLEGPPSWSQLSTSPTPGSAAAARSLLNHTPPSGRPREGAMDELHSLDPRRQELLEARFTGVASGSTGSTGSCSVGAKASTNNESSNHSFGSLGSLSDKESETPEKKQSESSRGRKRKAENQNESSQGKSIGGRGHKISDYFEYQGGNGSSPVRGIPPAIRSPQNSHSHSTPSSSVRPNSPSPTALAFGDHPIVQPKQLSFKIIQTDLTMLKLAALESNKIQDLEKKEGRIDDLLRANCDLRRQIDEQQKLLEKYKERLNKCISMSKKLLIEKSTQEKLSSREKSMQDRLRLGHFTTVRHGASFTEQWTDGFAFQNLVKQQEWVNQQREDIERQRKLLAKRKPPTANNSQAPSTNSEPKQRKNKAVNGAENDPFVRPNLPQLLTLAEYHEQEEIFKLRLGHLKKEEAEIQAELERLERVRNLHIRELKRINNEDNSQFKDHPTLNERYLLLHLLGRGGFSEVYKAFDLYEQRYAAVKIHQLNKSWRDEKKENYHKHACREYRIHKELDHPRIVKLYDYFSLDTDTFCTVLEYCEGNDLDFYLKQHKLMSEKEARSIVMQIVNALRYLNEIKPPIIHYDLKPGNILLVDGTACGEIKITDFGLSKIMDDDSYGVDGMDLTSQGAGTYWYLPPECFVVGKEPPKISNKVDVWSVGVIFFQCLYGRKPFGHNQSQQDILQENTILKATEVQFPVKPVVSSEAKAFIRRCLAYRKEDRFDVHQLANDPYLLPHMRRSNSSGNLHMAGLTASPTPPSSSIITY
# [12] = system: NF-κB activation induced by TNF-α; assay: NF-κB activation through TNF-α stimulation; type: cell-based
# IKK-β = settings: concentrations up to 8 μM; cited from earlier work
# [13] = Plasma protein binding, human plasma; type: in vitro ADME
# PKC-β = settings: concentrations up to 8 μM; cited from earlier work
# 353 protein kinases = assay: KINOMEscan broad kinome screen; type: binding; settings: of 353 protein kinases surveyed, 10 μM
# Chain of JAK2 (O60674 whole entry): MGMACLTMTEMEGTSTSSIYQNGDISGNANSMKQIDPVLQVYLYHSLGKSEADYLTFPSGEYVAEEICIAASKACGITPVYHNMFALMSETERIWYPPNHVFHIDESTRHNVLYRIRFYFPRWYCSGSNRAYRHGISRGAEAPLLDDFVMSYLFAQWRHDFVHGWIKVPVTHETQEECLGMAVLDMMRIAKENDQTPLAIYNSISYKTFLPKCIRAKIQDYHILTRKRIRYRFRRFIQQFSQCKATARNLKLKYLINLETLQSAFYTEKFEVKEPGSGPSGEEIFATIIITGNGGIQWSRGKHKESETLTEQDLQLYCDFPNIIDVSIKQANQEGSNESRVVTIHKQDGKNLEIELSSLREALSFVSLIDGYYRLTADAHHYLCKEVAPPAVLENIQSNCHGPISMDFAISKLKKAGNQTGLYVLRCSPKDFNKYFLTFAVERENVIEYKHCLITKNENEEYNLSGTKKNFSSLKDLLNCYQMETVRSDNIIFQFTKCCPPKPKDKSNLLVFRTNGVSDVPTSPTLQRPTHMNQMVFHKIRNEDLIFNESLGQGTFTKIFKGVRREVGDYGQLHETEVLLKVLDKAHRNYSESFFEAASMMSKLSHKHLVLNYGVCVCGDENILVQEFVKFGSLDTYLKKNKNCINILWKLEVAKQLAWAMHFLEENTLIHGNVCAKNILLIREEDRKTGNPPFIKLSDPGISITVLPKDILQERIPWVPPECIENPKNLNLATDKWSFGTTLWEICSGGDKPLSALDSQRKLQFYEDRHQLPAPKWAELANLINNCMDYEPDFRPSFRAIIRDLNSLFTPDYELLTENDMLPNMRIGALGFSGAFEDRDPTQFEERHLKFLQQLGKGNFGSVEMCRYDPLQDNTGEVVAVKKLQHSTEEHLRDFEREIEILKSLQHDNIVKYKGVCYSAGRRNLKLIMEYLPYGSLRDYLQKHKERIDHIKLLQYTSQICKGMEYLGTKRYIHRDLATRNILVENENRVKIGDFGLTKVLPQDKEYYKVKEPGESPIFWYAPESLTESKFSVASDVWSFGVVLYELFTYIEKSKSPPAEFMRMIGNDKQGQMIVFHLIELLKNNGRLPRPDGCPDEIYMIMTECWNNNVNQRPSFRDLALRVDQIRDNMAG
structure (smiles),measurement,setting,value
CC(C)(C)c1cc(C(=O)Cn2c(NCCCO)nc3ccc(Br)cc32)cc(C(C)(C)C)c1O [Compound 17b],fold drop in activity relative to 1a,[1],40−80 fold
"Cc1cc2nc(NCCCO)n(CC(=O)c3cc(C(C)(C)C)c(O)c(C(C)(C)C)c3)c2cc1C [Compound 1a, 1-(3,5-di-tert-butyl-4-hydroxyphenyl)-2-(2-((3-hydroxypropyl)amino)-5,6-dimethyl-1H-benzo[d]imidazol-1-yl)ethanone]",plasma protein binding (% bound) mouse 1 μM,[2]; 1 μM,99.8 % bound
same,plasma protein binding (% bound) mouse 10 μM,[2]; 10 μM,99.9 % bound
same,IC50,[3],< 5 µM
same,IC50,[4],< 0.1 µM
same,% inhibition of Raf,Raf,57 % inhibition
same,IC50,murine B-lymphocytes,~2 µM
same,plasma stability (% remaining) mouse,[5],100/100 % remaining
same,% inhibition of JAK2,JAK2,53 % inhibition
same,inhibition of NF-κB reporter gene activation by agonists of the other NF-κB activation pathways,[6],failing to inhibit
same,suppression of PKC-θ,PKC-θ,failed to suppress
same,number of targets with greater than 50% inhibition,[7],eight
same,microsome stability (% remaining) mouse 1 μM,[8]; 1 μM,0.5 % remaining
same,microsome stability (% remaining) mouse 10 μM,[8]; 10 μM,19 % remaining
same,microsome stability (% remaining) human 1 μM,[9]; 1 μM,26 % remaining
same,microsome stability (% remaining) human 10 μM,[9]; 10 μM,55 % remaining
same,observed tolerability of the cohort,[10],clear signs of morbidity
same,plasma stability (% remaining) human,[11],100/100 % remaining
same,% inhibition of TLK1,TLK1,70 % inhibition
same,inhibition of NF-κB activation through TNF-α stimulation,[12],did not inhibit
same,suppression of IKK-β,IKK-β,failed to suppress
same,plasma protein binding (% bound) human 1 μM,[13]; 1 μM,99.9 % bound
same,plasma protein binding (% bound) human 10 μM,[13]; 10 μM,99.8 % bound
same,suppression of PKC-β,PKC-β,failed to suppress
same,number of kinases inhibited by more than 50%,353 protein kinases,three
Cc1cc2nc(NCCCO)n(CC(=O)c3cccc(C(C)(C)C)c3)c2cc1C [Compound 1m],NF-κB inhibitory activity (in words),[1],completely inactive
Cc1cc2nc(NCCCO)n(CC(=O)c3cc(C(C)(C)C)cc(C(C)(C)C)c3)c2cc1C [Compound 1l],NF-κB inhibitory activity (in words),[1],retained complete activity
"Cc1cc(Cc2cc(C)cc(C(C)(C)C)c2O)c(O)c(C(C)(C)C)c1 [Compound 10, 6,6′-methylenebis-(2-tert-butyl-4-methylphenol), reference compound]",NF-κB inhibitory activity (in words),[1],inactive
Cc1cc2[nH]c(=O)n(CC(=O)c3cc(C(C)(C)C)c(O)c(C(C)(C)C)c3)c2cc1C [Compound 19],NF-κB inhibitory activity (in words),[1],essentially equipotent to 1a
Cc1cc2nc(NCCCO)n(CC(=O)c3cccc(OC(C)(C)C)c3)c2cc1C [Compound 1n],NF-κB inhibitory activity (in words),[1],completely inactive
Cc1cc2ncn(CC(=O)c3cc(C(C)(C)C)c(O)c(C(C)(C)C)c3)c2cc1C [Compound 18],NF-κB inhibitory activity (in words),[1],significant loss of activity
CC(C)(C)c1cc(C(=O)Cn2c(NCCCO)nc3cc(Br)ccc32)cc(C(C)(C)C)c1O [Compound 1b],fold drop in activity relative to 1a,[1],40−80 fold
"Cc1c(C(C)(C)C)cc(O)cc1C(C)(C)C [Compound 9, 3,5-Di-t-butyl-4-methylphenol, reference compound]",NF-κB inhibitory activity (in words),[1],inactive
C#CCCCCC(=O)OCCCNc1nc2cc(C)c(C)cc2n1CC(=O)c1cc(C(C)(C)C)c(O)c(C(C)(C)C)c1 [Compound 1p],fold drop in activity relative to 1a,[1],≤ 6 fold
"CN[C@@H]1C[C@H]2O[C@@](C)([C@@H]1OC)n1c3ccccc3c3c4c(c5c6ccccc6n2c5c31)C(=O)NC4 [staurosporine, reference compound]",suppression of PKC-θ,PKC-θ,potent inhibition
same,suppression of IKK-β,IKK-β,potent inhibition
CC(C)(C)c1cc(C(=O)Cn2c(NCCCO)nc3cc([N+](=O)[O-])ccc32)cc(C(C)(C)C)c1O [Compound 1e],fold drop in activity relative to 1a,[1],20 fold
Cc1cc2nc(N3CCC(O)CC3)n(CC(=O)c3cc(C(C)(C)C)c(O)c(C(C)(C)C)c3)c2cc1C [Compound 1k],NF-κB inhibitory activity (in words),[1],abolish activity
CC(C)(C)c1cc(C(=O)Cn2c(NCCCO)nc3ccc([N+](=O)[O-])cc32)cc(C(C)(C)C)c1O [Compound 17e],NF-κB inhibitory activity (in words),[1],inactive
Cc1cc2nc(NCCCN=[N+]=[N-])n(CC(=O)c3cc(C(C)(C)C)c(O)c(C(C)(C)C)c3)c2cc1C [Compound 1o],fold drop in activity relative to 1a,[1],≤ 6 fold
